The values that follow come from ChEMBL document CHEMBL1145815, “SYNOPSIS: SYNthesize and OPtimize System in Silico” (J Med Chem, 2003).

Assay [1] can be described thus: Logarithm of inhibitory concentration against HIV-induced cytopathogenicity in MT-4 cell cultures. It counts as functional, cell-based. The settings on record: Human immunodeficiency virus 1, MT4. In a few lines:
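Protection of MT-4 cell cultures against HIV-induced cytopathogenicity. Reduction of yellow MTT to blue formazan by mitochondrial dehydrogenases of metabolically active cells is read spectrophotometrically in HIV- and mock-infected cultures. IC50 is the concentration giving 50% protection against HIV-induced cytopathogenicity. CC50 is the concentration killing half the cells in mock-infected cultures.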
In general terms: Damage to the host cells serves as the signal in cytopathic effect assays.

In assay [2] the test system is MT4. The assay is described as follows: Logarithm of cytotoxic concentration that causes half of the cells to die in mock-infected MT-4 cell cultures. Format: functional, Homo sapiens. The gist of the method:
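Mock-infected MT-4 cell cultures exposed to compound; viability read spectrophotometrically as mitochondrial dehydrogenase reduction of yellow MTT to blue formazan in metabolically active cells. CC50 taken as the concentration killing half the cells, run alongside HIV-infected cultures.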

What is called IC50 is the concentration that gives 50% inhibition. Lower therefore signals inhibition by little substance. Broadly, the pCC50 is −log10 of the CC50, conventionally taken in molar units. Low values mean a large CC50, high ones a small CC50.

In assay [1], `COc1cccc(CC/N=C(\S)Nc2ccc(C#N)cc2)c1` had an IC50 of 1.58 µM. In assay [2], the pCC50 came to 4.3.
Taken in the same sequence, the figures for `O=C(N/N=C(\S)Nc1cc(Cl)cc(Cl)c1)c1ccccc1F` were over 7.94 µM and 5.1.
Taken in the same sequence, the figures for `NC(=O)N/N=C\c1cc(Cl)ccc1Nc1cccc(Cl)c1` were 2.51 µM and under 4.
The compound `O=C(Nc1cccnc1)Nc1nc(Cl)ccc1Cl` had an IC50 in assay [1] of 31.6 µM. The compound also showed a pCC50 in assay [2] of under 4.
On the same counts, the results for `Oc1cc(O)cc(CNc2cc(Cl)c(Cl)c(Cl)c2)c1` are over 50.1 µM and 4.3.
Regarding `CC(C)n1c(O)nnc1Sc1cccc(C(F)(F)F)c1`, the IC50 in assay [1] is 79.4 µM. This compound had a pCC50 in assay [2] of under 4.
Consider `CC(NCCc1cccs1)c1cc(C#N)ccc1O` (centres undefined), for which, in assay [1], the IC50 is over 100 µM. The compound further had a pCC50 in assay [2] of under 4.
The compound `NC(=O)N/N=C\c1ccccc1NCc1ccccn1` gave an IC50 in assay [1] of 6.31 µM. Moreover, in assay [2], the pCC50 is reported as under 4.
In the case of `O=C1NCCCC1C(=O)NNC(=S)Nc1cc(Cl)cc(Cl)c1` (centres undefined), the IC50 in assay [1] was over 50.1 µM. The negative-log CC50 (pCC50) in assay [2] turned out to be 4.3.
On the same counts, the results for `CSc1cccnc1C(=O)NCc1ccc(N)cc1` are 39.8 µM and under 4.
On the same counts, the results for `COC(C/N=C(\S)Nc1c(Br)cc(Cl)cc1Br)OC` are 25.1 µM and under 4.
As for `CCCc1cc(O)nc(SCC(C)(C)c2ccccc2)n1`, in assay [1], inhibition was half-maximal at 15.8 µM (IC50). In assay [2], this compound yielded a pCC50 of under 4.3.
Taken in the same sequence, the figures for `N#Cc1ccc(O)c(NC(=O)Nc2cccc(F)c2)c1` were over 100 µM and under 4.
As for `CC(C)(C)c1nc(COc2ccc(C(N)=O)c(O)c2)no1`, in assay [1], the IC50 was over 100 µM. Further, the pCC50 in assay [2] is given as under 4.
On the same counts, the results for `O=C(Cc1ccc(I)cc1)Nc1ncccc1O` are over 100 µM and under 4.
Turning to `CC(Nc1ncccc1C(N)=O)c1cccc(Cl)c1` (centres undefined), the IC50 in assay [1] was 12.6 µM. This compound had a pCC50 in assay [2] of under 4.
For `S=C(NCc1ccc(Cl)c(Cl)c1)Nc1cccnc1`, the IC50 in assay [1] is over 39.8 µM. In assay [2], this compound displayed a pCC50 of 4.4.
